# Laboratory results published in ChEMBL document CHEMBL3808290, “Discovery of Potent, Orally Bioavailable Inhibitors of Human Cytomegalovirus” (ACS Med Chem Lett, 2016).
# Experiments:
# [1] = Solubility of the compound at pH 6.8; format: physicochemical; conditions: buffer
# [2] = molecular target: Cytochrome P450 2D6 (Homo sapiens, UniProt P10635); assay: Inhibition of CYP2D6 (unknown origin); format: ADME
# [3] = molecular target: Cytochrome P450 3A4 (Homo sapiens, UniProt P08684); assay: Inhibition of CYP3A4 (unknown origin); format: ADME
# Cytochrome P450 3A4, sequence (P08684 whole entry): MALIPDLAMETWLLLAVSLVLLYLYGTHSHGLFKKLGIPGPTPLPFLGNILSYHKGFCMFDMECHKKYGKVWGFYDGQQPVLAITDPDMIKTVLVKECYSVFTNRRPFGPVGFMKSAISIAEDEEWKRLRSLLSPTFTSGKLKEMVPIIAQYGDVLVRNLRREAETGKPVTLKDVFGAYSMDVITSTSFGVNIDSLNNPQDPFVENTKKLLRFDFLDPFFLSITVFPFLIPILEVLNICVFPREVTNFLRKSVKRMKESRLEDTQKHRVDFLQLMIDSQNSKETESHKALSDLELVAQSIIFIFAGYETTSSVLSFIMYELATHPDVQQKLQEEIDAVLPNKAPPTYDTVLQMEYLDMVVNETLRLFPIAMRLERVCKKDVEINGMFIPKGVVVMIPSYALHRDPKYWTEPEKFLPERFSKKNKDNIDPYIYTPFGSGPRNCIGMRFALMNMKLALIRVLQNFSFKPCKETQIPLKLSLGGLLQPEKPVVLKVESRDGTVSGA
# [4] = system: Human betaherpesvirus 5; assay: Antiviral activity against HCMV TR infected in human MRC5 cells by CPE assay; format: functional, organism-based; conditions: Human betaherpesvirus 5, TR
# Method in brief: (§1)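 MRC-5 fibroblasts were infected with HCMV and inhibition was read as protection from virus-induced cytopathic effect. EC50 is the half-maximal effect concentration, averaged over at least duplicate experiments, each run in triplicate.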
# [5] = system: Human betaherpesvirus 5; assay: Antiviral activity against HCMV AD169 assessed as inhibition of viral infection in human MRC5 cells by RT-qPCR method; format: functional, organism-based; conditions: Human betaherpesvirus 5, AD169, MRC5
# Method in brief: (§2)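 Infected cells were treated with compound added at the same time as virus, so only a single cycle of viral replication is scored. Viral replication was read by RT-qPCR and EC50 was taken as the half-maximal effect concentration. Each value is at least the mean of duplicate experiments, each run in triplicate.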
# [6] = Apparent permeability across apical to basolateral side in human Caco2 cells; format: ADME, cell-based; conditions: Caco-2
# [7] = Half life of compound in human liver microsomes; format: ADME
# [8] = Cytotoxicity against human MRC5 cells; format: cell-based
# [9] = system: Human betaherpesvirus 5; assay: Antiviral activity against HCMV AD169 infected in human MRC5 cells by CPE assay; format: functional, organism-based; conditions: Human betaherpesvirus 5, AD169, MRC5; method in brief: as §1
# [10] = system: Salmonella typhimurium; assay: Genotoxicity in Salmonella typhimurium by Ames test; format: toxicity, organism-based; conditions: salmonella enterica subsp. enterica serovar typhimurium
# [11] = system: Liver microsome; assay: Metabolic stability in human liver microsomes assessed as compound hydrolysis in absence of NADPH
# [12] = molecular target: Cytochrome P450 2C9 (Homo sapiens, UniProt P11712); assay: Inhibition of CYP2C9 (unknown origin); format: ADME
# Cytochrome P450 2C9, sequence (P11712 whole entry): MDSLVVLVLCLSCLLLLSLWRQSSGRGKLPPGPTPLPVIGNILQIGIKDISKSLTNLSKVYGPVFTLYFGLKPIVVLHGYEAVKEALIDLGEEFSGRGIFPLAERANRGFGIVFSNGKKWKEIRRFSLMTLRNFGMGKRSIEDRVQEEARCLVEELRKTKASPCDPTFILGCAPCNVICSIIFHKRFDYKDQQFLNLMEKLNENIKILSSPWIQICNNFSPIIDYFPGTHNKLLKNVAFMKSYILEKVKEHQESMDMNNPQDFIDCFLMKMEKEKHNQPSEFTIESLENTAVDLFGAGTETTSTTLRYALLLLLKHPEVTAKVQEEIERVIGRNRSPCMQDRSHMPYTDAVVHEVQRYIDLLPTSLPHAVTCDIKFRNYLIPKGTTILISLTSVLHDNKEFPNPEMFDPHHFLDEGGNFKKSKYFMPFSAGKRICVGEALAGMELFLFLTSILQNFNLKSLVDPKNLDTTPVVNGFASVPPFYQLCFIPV
# [13] = molecular target: T1, Cytochrome P450 2C8 (Homo sapiens, UniProt P10632); assay: Inhibition of CYP2C8 (unknown origin); format: ADME
# T1 sequence (P10632 whole entry): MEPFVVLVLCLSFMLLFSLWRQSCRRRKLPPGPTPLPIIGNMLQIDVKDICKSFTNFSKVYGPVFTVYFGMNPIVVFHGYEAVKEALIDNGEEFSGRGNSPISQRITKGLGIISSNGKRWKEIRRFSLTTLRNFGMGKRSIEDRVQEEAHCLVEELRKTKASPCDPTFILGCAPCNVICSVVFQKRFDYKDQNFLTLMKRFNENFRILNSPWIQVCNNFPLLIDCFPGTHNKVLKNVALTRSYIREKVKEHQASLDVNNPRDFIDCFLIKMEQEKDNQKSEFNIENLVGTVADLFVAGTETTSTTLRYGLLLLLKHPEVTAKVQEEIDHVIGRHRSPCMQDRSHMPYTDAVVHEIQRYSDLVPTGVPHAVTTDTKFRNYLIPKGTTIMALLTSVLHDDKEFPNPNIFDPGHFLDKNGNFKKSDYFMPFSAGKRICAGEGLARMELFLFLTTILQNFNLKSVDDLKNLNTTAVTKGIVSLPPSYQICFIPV
# [14] = system: Human betaherpesvirus 5; assay: Antiviral activity against HCMV TB40 assessed as inhibition of viral infection in human MRC5 cells by RT-qPCR method; format: functional, organism-based; conditions: Human betaherpesvirus 5, TB40, MRC5; method in brief: as §2
# [15] = Oral bioavailability in rat; format: ADME, organism-based; conditions: in vivo
# [16] = Half life of compound in rat; format: ADME, organism-based; conditions: in vivo
# [17] = system: Human betaherpesvirus 5; assay: Antiviral activity against HCMV VR1814 assessed as inhibition of viral infection in human ARPE19 cells by RT-qPCR method; format: functional, organism-based; conditions: Human betaherpesvirus 5, VR1814, ARPE-19; method in brief: as §2
# [18] = system: Human betaherpesvirus 5; assay: Antiviral activity against HCMV TR assessed as inhibition of viral infection in human MRC5 cells by RT-qPCR method; format: functional, organism-based; conditions: Human betaherpesvirus 5, TR; method in brief: as §2
# [19] = Volume of distribution at steady state in rat; format: ADME, organism-based; conditions: in vivo, read-out: Vdss
# [20] = system: Human betaherpesvirus 5; assay: Antiviral activity against HCMV VR1814 assessed as inhibition of viral infection in human MRC5 cells by RT-qPCR method; format: functional, organism-based; conditions: Human betaherpesvirus 5, VR1814, MRC5; method in brief: as §2
# [21] = system: Human betaherpesvirus 5; assay: Antiviral activity against HCMV VR1814 infected in human ARPE19 cells after 72 hrs by cell-to-cell spread assay; format: functional, organism-based; conditions: Human betaherpesvirus 5, VR1814, ARPE-19, 72 h
# Method in brief: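 ARPE-19 cells were infected and replication ran for 24 h. Medium and free virus were then removed, and Cytogam neutralizing antibody plus fresh medium were added. After 48 h, allowing one full replication cycle, compounds were added. After a further 72 h, infected nuclei were stained with fluorescent anti-IE1 antibody and clusters imaged. IC50 came from dose-response curves, averaging at least duplicate experiments run in triplicate.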
# Cytochrome P450 2D6, sequence (P10635 whole entry): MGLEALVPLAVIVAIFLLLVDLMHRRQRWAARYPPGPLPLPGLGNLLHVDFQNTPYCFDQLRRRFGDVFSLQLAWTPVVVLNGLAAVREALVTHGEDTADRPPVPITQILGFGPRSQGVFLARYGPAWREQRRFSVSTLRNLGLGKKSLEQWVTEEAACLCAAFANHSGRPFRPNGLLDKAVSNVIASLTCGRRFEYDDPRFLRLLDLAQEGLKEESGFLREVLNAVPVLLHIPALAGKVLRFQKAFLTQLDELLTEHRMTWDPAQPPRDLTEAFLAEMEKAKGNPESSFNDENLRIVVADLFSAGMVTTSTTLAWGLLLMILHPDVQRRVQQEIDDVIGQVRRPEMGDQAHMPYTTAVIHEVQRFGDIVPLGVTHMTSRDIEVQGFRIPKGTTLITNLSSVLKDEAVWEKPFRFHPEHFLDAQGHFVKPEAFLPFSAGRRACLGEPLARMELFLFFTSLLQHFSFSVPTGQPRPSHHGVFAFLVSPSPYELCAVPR
solubility [1],IC50 [3],half-life [7],Stability [11],IC50 [12],Structure (SMILES),EC50 [5],CC50 [8],EC50 [9],Activity [10],other results
,,,Unstable,,O=C(Nc1ccc(-c2c[nH]c(-c3cc(C(F)(F)F)cc(C(F)(F)F)c3)n2)cc1)c1cscn1,,7800 nM,130 nM,Toxic,
,,,Stable,,O=C(Cn1ccc(NC(=O)c2cscn2)cc1=O)Nc1cc(C(F)(F)F)cc(C(F)(F)F)c1,,28000 nM,440 nM,Non-toxic,
,,,Unstable,,O=C(Cc1ccc(NC(=O)c2cscn2)cc1)Nc1cc(C(F)(F)F)cc(C(F)(F)F)c1,,36000 nM,130 nM,Toxic,
,,1.57 h,Unstable,,O=C(Cc1cc(C(F)(F)F)cc(C(F)(F)F)c1)Nc1ccc(NC(=O)c2cscn2)cc1,,> 57000 nM,220 nM,Toxic,
< 0.1 µg/mL,,,,2100 nM,CC(c1cccc(C(F)(F)F)c1)n1cnc(-n2ccc(NC(=O)c3cscn3)cc2=O)c1 (stereo unspecified),2400 nM,,,,IC50 [13]: 1700 nM
,,,Stable,,O=C(Nc1ccc2nc(Cc3cc(C(F)(F)F)cc(C(F)(F)F)c3)[nH]c2c1)c1cscn1,,> 57000 nM,2300 nM,Toxic,
< 0.16 µg/mL,1900 nM,> 2 h,,2100 nM,O=C(Nc1ccn(-c2cn(Cc3cccc(C(F)(F)F)c3)cn2)c(=O)c1)c1cscn1,> 5800 nM,,,,
< 0.1 µg/mL,> 30000 nM,> 2 h,,31 nM,CC(c1cccc(C(F)(F)F)c1)c1nc(-n2ccc(NC(=O)c3cscn3)cc2=O)c[nH]1 (stereo unspecified),150 nM,,,,
< 0.1 µg/mL,> 30000 nM,0.267 h,,150 nM,CC(C)CC(O)(c1cccc(C(F)(F)F)c1)c1nc(-n2ccc(NC(=O)c3cscn3)cc2=O)c[nH]1 (stereo unspecified),28 nM,,,,
76 µg/mL,> 30000 nM,> 2 h,,3000 nM,CC(O)(c1cccc(C(F)(F)F)c1)c1nc(-n2ccc(NC(=O)c3cscn3)cc2=O)c[nH]1 (stereo unspecified),540 nM,,,,IC50 [2]: 17000 nM; EC50 [14]: 250 nM; bioavailability [15]: 72%; half-life [16]: 1.9 h; EC50 [17]: 1700 nM; IC50 [13]: 4700 nM; EC50 [18]: 470 nM; Vd [19]: 2.5 L; EC50 [20]: 910 nM; EC50 [21]: 800 nM
,> 30000 nM,> 2 h,,7300 nM,O=C(Nc1ccn(-c2c[nH]c(C(O)c3cccc(C(F)(F)F)c3)n2)c(=O)c1)c1cscn1 (stereo unspecified),470 nM,,,,IC50 [13]: 4300 nM
,,,Stable,,O=C(Cc1ccc(NC(=O)c2cscn2)nc1)Nc1cc(C(F)(F)F)cc(C(F)(F)F)c1,,> 57000 nM,440 nM,Toxic,
,,,Unstable,,O=C(Nc1ccc2nc(NCc3cc(C(F)(F)F)cc(C(F)(F)F)c3)sc2c1)c1cscn1,,> 57000 nM,430 nM,Toxic,
,,0.367 h,,,COc1cccc(C(=O)Nc2ccc(NC(=O)c3cscn3)cc2)c1,,> 57000 nM,640 nM,,
,,1.83 h,,,O=C(Nc1ccc(/N=C(\S)Nc2cc(C(F)(F)F)cc(C(F)(F)F)c2)cc1)c1csnn1,,36000 nM,250 nM,,
,,,Stable,,O=C(Cc1cc(C(F)(F)F)cc(C(F)(F)F)c1)Nc1ccc2nc(NC(=O)c3cscn3)sc2c1,,> 57000 nM,250 nM,Toxic,
,,,Stable,,O=C(Cc1ccc(NC(=O)c2cscn2)cn1)Nc1cc(C(F)(F)F)cc(C(F)(F)F)c1,,> 57000 nM,540 nM,Toxic,

# The remaining lines, values behind:
Structure (SMILES),solubility [1],IC50 [3],half-life [7],Stability [11],IC50 [12],EC50 [5],CC50 [8],EC50 [9],Activity [10],other results
COc1cccc(C(=O)Nc2ccc(NC(=O)c3ccco3)cc2)c1,1.9 µg/mL,> 30000 nM,0.2 h,,,2500 nM,> 82000 nM,4000 nM,,IC50 [2]: > 30000 nM; EC50 [4]: 8200 nM; Papp A→B [6]: 11 ×10⁻⁶ cm/s
Cc1ccc(C(C)(O)c2nc(-n3ccc(NC(=O)c4cscn4)cc3=O)c[nH]2)cc1 (stereo unspecified),16 µg/mL,> 30000 nM,1.2 h,,14000 nM,1900 nM,,,,IC50 [13]: 18000 nM
COc1cccc(C(=O)Nc2ccc(NC(=O)c3ccco3)cc2)c1F,,,,,,,> 57000 nM,8000 nM,,
CC(C)OC(c1cccc(C(F)(F)F)c1)c1nc(-n2ccc(NC(=O)c3cscn3)cc2=O)c[nH]1 (stereo unspecified),< 0.1 µg/mL,> 30000 nM,> 2 h,,1400 nM,110 nM,,,,IC50 [13]: 180 nM
O=C(Nc1ccc(NC(=O)c2ccco2)cc1)c1cccc(Cl)c1,,,0.233 h,,,,> 57000 nM,1100 nM,,
COc1cccc(C(=O)Nc2ccc(NC(=O)c3cncnc3)cc2)c1,,,,,,,> 57000 nM,> 57000 nM,,
O=C(Nc1ccc(NC(=O)c2ccco2)cc1)c1ccc(Cl)c(C(F)(F)F)c1,,,0.233 h,,,,> 57000 nM,340 nM,,
COc1cccc(C(=O)Nc2ccc(NC(=O)c3csnn3)cc2)c1,,,0.567 h,,,,> 57000 nM,3000 nM,,
Cc1cccc(C(C)(O)c2nc(-n3ccc(NC(=O)c4cscn4)cc3=O)c[nH]2)c1 (stereo unspecified),63 µg/mL,> 30000 nM,,,13000 nM,3600 nM,,,,IC50 [13]: 21000 nM
O=C(Nc1ccc(NC(=O)c2ccco2)cc1)c1cccnc1,,,,,,,> 57000 nM,38000 nM,,
COc1cccc(C(=O)Nc2ccc(NC(=O)c3cocn3)cc2)c1,,,1.63 h,,,,> 57000 nM,4400 nM,,
